For test [1], the target named is T1, Adenylate kinase 2, mitochondrial (Rattus norvegicus, UniProt P29410). Briefly: Inhibitory activity against rat adenylate kinase II was determined in the presence of ATP. A digest of the protocol:
(§1)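 Rat adenylate kinase isozymes AK II or AK-M were used, with AMP or ATP as the varied substrate. Substrate and inhibitor constants (Ki) came from steady-state kinetics. ATP derivatives, and P1,P5-pentaphosphate derivatives with Ki above 0.10 mM, were added as 1:1 Mg complexes, made by adding MgSO4 to their stock solutions.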

Test [2] can be described thus: Relative potency inhibitory calculated as the ratio of AK-II/AK-M.
In test [3] the target is T2, Adenylate kinase isoenzyme 1 (Rattus norvegicus, UniProt P39069).
T2 sequence (P39069 whole entry): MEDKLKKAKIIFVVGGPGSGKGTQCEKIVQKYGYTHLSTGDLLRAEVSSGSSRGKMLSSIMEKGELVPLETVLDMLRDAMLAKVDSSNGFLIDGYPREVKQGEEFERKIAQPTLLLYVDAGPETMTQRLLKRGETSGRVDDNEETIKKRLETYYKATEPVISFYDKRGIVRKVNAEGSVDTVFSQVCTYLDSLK
Briefly: Inhibitory activity against rat Adenylate kinase M isoenzyme in the presence of ATP. A digest of the protocol: as §1

Test [4] in a line: Inhibitory potency against AK M was calculated using the equation KM(ATP) / Ki(ATP varied).
Test [5] has as its target T1, Adenylate kinase 2, mitochondrial. Briefly: Inhibitory activity against rat adenylate kinase II was determined in the presence of ATP, competitive inhibition.
Test [6] in a line: Inhibitory activity against rat adenylate kinase M (AK-M)isoenzyme in the presence of AMP competitive inhibition. A digest of the protocol: as §1
Test [7] is described as follows: Inhibitory potency against AK II was calculated using the equation KM(ATP) / Ki(ATP varied).
Test [8] can be described thus: Inhibitory activity against rat adenylate kinase M (AK-M)isoenzyme in the presence of ATP competitive inhibition. A digest of the protocol:
as §1

In test [9] the target is T1, Adenylate kinase 2, mitochondrial. Description: Inhibitory activity against rat adenylate kinase II was determined in the presence of ATP, competitive inhibition. A digest of the protocol: as §1
The target of test [10] is T2, Adenylate kinase isoenzyme 1. Description: Inhibitory activity against rat Adenylate kinase M isoenzyme in the presence of ATP non competitive inhibition. A digest of the protocol: as §1
Test [11] shares this target. Description: Inhibitory activity against rat Adenylate kinase M isoenzyme in the presence of ATP competitive inhibition.
Test [12] addresses T1, Adenylate kinase 2, mitochondrial. Description: Inhibitory activity against rat adenylate kinase II was determined in the presence of AMP, competitive and non competitive inhibition. A digest of the protocol: as §1
The nature of test [13]: Inhibitory activity against rat adenylate kinase M (AK-M)isoenzyme in the presence of AMP non competitive. A digest of the protocol:
as §1

Test [14] can be described thus: Inhibitory activity against rat adenylate kinase M (AK-M)isoenzyme in the presence of ATP non competitive. A digest of the protocol:
as §1

For test [15], the target named is T1, Adenylate kinase 2, mitochondrial. Briefly: Inhibitory activity against rat adenylate kinase II was determined in the presence of ATP, non competitive inhibition. A digest of the protocol:
as §1

Test [16] has the same target. Briefly: Inhibitory activity against rat adenylate kinase II was determined in the presence of AMP, non competitive inhibition. A digest of the protocol: as §1
Test [17] addresses T2, Adenylate kinase isoenzyme 1. Briefly: Inhibitory activity against rat Adenylate kinase M isoenzyme in the presence of ATPnon competitive inhibition. A digest of the protocol: as §1
For test [18] the target is unchanged. Description: Inhibitory activity against rat Adenylate kinase M isoenzyme in the presence of ATP non competitive inhibition.
For test [19] the target is unchanged. Description: Inhibitory activity against rat Adenylate kinase M isoenzyme in the presence of AMP. A digest of the protocol:
as §1

Test [20] deals with T1, Adenylate kinase 2, mitochondrial. Briefly: Inhibitory activity against rat adenylate kinase II was determined in the presence of AMP. A digest of the protocol:
as §1

Test [21] has the same target. Description: Inhibitory activity against rat adenylate kinase II was determined in the presence of AMP, competitive inhibition. A digest of the protocol:
as §1

We go through 13 molecules from ChEMBL document CHEMBL1121949, “Species- or isozyme-specific enzyme inhibitors. 8. Synthesis of disubstituted two-substrate condensation products as inhibitors of rat adenylate kinases” (J Med Chem, 1982).

Several values for one entry are separate records, joined by “and”; a condition that tells them apart may be missing. Identical values can stand only once. Bounds are passed on as bounds.

In the case of `C[C@@H](OP(=O)(O)OP(=O)(O)OP(=O)(O)O)[C@H]1OC(n2cnc3c(N)ncnc32)[C@H](O)[C@@H]1O` (stereo partly specified), the Ki was 2200 µM in test [1] and 1800 µM in test [3]. Moreover, the Relative inhibitory potency in test [2] is 0.13.
For the molecule `CCSc1nc2c(N)ncnc2n1C1O[C@H](COP(=O)(O)OP(=O)(O)OP(=O)(O)OP(=O)(O)OP(=O)(O)OC[C@H]2OC(n3cnc4c(N)ncnc43)[C@H](O)[C@@H]2O)[C@@H](O)[C@H]1O` (stereo partly specified), the Inhibitory potency in test [4] was 190; in [7], 1120. Moreover, the Ki in test [5] was 0.06 µM and 0.08 µM; in test [6] it was 3.5 µM; in test [8] it was 3 µM. Also, the Relative inhibitory potency in [2] was 5.9.
In the case of `C[C@H](OP(=O)(O)OP(=O)(O)OP(=O)(O)O)[C@H]1OC(n2cnc3c(N)ncnc32)[C@H](O)[C@@H]1O` (stereo partly specified), the Inhibitory potency was less than 0.21 in [4] and 0.045 in test [7]. Further, the Ki worked out at 2000 µM in test [9] and 1800 µM in test [10].
Turning to `CCC[C@H](OP(=O)(O)OP(=O)(O)OP(=O)(O)O)[C@H]1OC(n2cnc3c(N)ncnc32)[C@H](O)[C@@H]1O` (stereo partly specified), the Inhibitory potency in test [4] was 1.9; in [7], 0.2. Besides, the results for the Ki in test [9] and in test [11] were 450 µM and 300 µM, respectively. For the same molecule, the Relative inhibitory potency in [2] was 0.11.
`CCC[C@@H](OP(=O)(O)OP(=O)(O)OP(=O)(O)OP(=O)(O)OP(=O)(O)OC[C@H]1OC(n2c(SCC)nc3c(N)ncnc32)[C@H](O)[C@@H]1O)[C@H]1OC(n2cnc3c(N)ncnc32)[C@H](O)[C@@H]1O` (stereo partly specified): the Inhibitory potency was 4.8 in [4] and 1.7 in test [7]. For the same molecule, the Ki was 52 µM in test [5], 160 µM in test [6], 63 µM in [12] and 120 µM in test [8]. For the same molecule, the Relative inhibitory potency in test [2] was 0.36.
With `CCSc1nc2c(N)ncnc2n1[C@@H]1O[C@H](COP(=O)(O)OP(=O)(O)OP(=O)(O)O)[C@@H](O)[C@H]1O`, the Ki in test [3] is 6100 µM.
On to `CCSc1nc2c(N)ncnc2n1C1O[C@H](COP(=O)(O)OP(=O)(O)OP(=O)(O)OP(=O)(O)OP(=O)(O)OC[C@H]2OC(n3c(SCC)nc4c(N)ncnc43)[C@H](O)[C@@H]2O)[C@@H](O)[C@H]1O` (stereo partly specified), for which the Inhibitory potency is less than 0.63 in [4] and 14 in test [7]. Further, the Ki in test [5] is 10 µM and 6.4 µM; in test [13] it was 900 µM; in [14], 600 µM. In addition, the Relative inhibitory potency in [2] was greater than 22.
With `Nc1ncnc2c1ncn2[C@@H]1O[C@H](COP(=O)(O)OP(=O)(O)OP(=O)(O)O)[C@@H](O)[C@H]1O` [ADENOSINE TRIPHOSPHATE], the Ki in test [15] stood at 90 µM; in test [10], 570 µM.
Regarding `CCSc1nc2c(N)ncnc2n1C1O[C@H](COP(=O)(O)OP(=O)(O)OP(=O)(O)OP(=O)(O)OP(=O)(O)O[C@H](C)[C@H]2OC(n3cnc4c(N)ncnc43)[C@H](O)[C@@H]2O)[C@@H](O)[C@H]1O` (stereo partly specified), the Inhibitory potency in [4] was 18.4; in test [7], 60. In addition, the Ki in test [5] was 1.5 µM; in test [6], 31 µM; in test [16] it was 2.8 µM; in [8] it was 31 µM. For the same molecule, the Relative inhibitory potency in [2] was 3.3.
With `CCC[C@@H](OP(=O)(O)OP(=O)(O)OP(=O)(O)O)[C@H]1OC(n2cnc3c(N)ncnc32)[C@H](O)[C@@H]1O` (stereo partly specified), the values for the Inhibitory potency in test [4] and in [7] were less than 0.084 and 0.2, respectively. Further, the Ki in [5] worked out at 450 µM; in [17], 4500 µM. For the same molecule, in test [2], the Relative inhibitory potency was greater than 2.4.
For the molecule `Nc1ncnc2c1ncn2[C@@H]1O[C@H](CO)[C@@H](O)[C@H]1O` [ADENOSINE], the Ki worked out at 82000 µM in test [18], 87000 µM in test [15] and 92000 µM in test [16].
With `Nc1ncnc2c1ncn2[C@@H]1O[C@H](COP(=O)(O)O)[C@@H](O)[C@H]1O` [ADENOSINE PHOSPHATE], in test [19], the Km was 580 µM. The Ki in test [20] was 80 µM.
On to `Nc1ncnc2c1ncn2C1O[C@H](CCP(=O)(O)OP(=O)(O)OP(=O)(O)O)[C@@H](O)[C@H]1O` (stereo partly specified), for which the Inhibitory potency in test [4] was less than 0.095; in test [7], 0.17. In addition, the Relative inhibitory potency in [2] is greater than 1.8. The values for the Ki in test [21] and in test [10] were 540 µM and 4000 µM, respectively.
